In article PMC8158801 (ACS Omega, 2021):

Legend:
[1] = tested on: Human hepatocellular carcinoma (HepG2) cell line; assay: Cytotoxic activity, MTT cell viability assay, HepG2; format: cell-based; parameters: unit not given beside the values; conditions: n = 3, reference standard
Procedure, shortened: (§1)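 The defatted alcoholic root extract was tested at 4–500 μg/mL, with cisplatin as the reference standard, in an MTT cell-viability assay. Viability is expressed as % of untreated control. IC50 was derived by linear regression. Each point was run in triplicate and reported as mean ± SD.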

[2] = tested on: mouse myelogenous leukemia (M-NFS-60) cell line; assay: Cytotoxic activity, MTT cell viability assay, M-NFS-60; format: cell-based; parameters: unit not given beside the values; conditions: n = 3, reference standard
Procedure, shortened: as §1

N.N.[Cl][Pt][Cl] [cisplatin]
IC50 against HepG2 cell line (unit not given) [1]: 3.25 ± 1.4 | IC50 against M-NFS-60 cell line (unit not given) [2]: 8.37 ± 0.25
